From PubChem BioAssay AID492988 (Johns Hopkins Ion Channel Center, 2010) come the findings set out here.

Results filed as inconclusive are left out. Calls of active or inactive are those of the source.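 The calls were made as follows: active = duplicate-averaged calcium signal falling below the mean of the agonist-only control wells less 5 SD; inactive = the rest, inconclusive results apart.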

The term inhibition denotes the change of the read-out against control, counted positive when it falls.

This assay concerns Transient receptor potential cation channel subfamily C member 4 (TRPC4beta), mouse. As to the kind of experiment: blockers of DAMGO-driven mouse TRPC4 calcium entry – cell-based, HEK293 TRPC4beta/mu-opioid, Fluo-4 calcium flux, single concentration, SAR follow-up (AID 492988). Conditions: DAMGO-evoked Fluo4 calcium flux, at 10 µM, stronger effect = higher value. In a few lines:
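system = HEK293 cells stably expressing TRPC4beta plus mu-opioid receptor | probe or stimulus = DAMGO, submaximal then ECmax | times = 110 s compound preincubation, 110 s submaximal DAMGO exposure | replicates = duplicate wells per compound | read-out = peak-minus-trough fluorescence over baseline, integrated ratio, mean % inhibition | detection = Fluo4 calcium-sensitive dye fluorescence, calcium flux | compound = single concentration per test compound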
Take `Cc1cc(N2CCCCC2)nc2c(C)cccc12`: the inhibition was 46.4%.

Regarding `Cc1cc(N(C)CCN(C)C)nc2ccccc12`, the inhibition was -249% (inactive).

Take `Cc1cc(N2CCC(C)CC2)nc2ccccc12`: the inhibition is 91.6%.

Take `Cc1cc(N2CCNCC2)nc2ccccc12`: the inhibition was -292% (inactive).

Regarding `Cc1cc(N2CCCC2)nc2ccc(F)cc12`, the inhibition was 91.3%.

Consider `FC(F)(F)c1cc(N2CCCC2)nc2ccccc12`, for which the inhibition was -10.6% (inactive).

Consider `c1ccc(-c2cc(N3CCCCC3)nc3ccccc23)cc1`, for which the inhibition is 55.9%.

Regarding `COc1ccccc1N1CCN(c2cc(C)c3ccccc3n2)CC1`, the inhibition was 72.2%.

Turning to `c1ccc(-c2cc(N3CCCC3)nc3ccccc23)cc1`, the inhibition is 79.9%.

Take `CCc1ccc2nc(N3CCCC3)cc(C)c2c1`: the inhibition is 91.5%.

Take `Cc1cc(N2CC(C)CC(C)C2)nc2ccccc12` (centres undefined): the inhibition is 32.4% (inactive).

`Cc1cc(N2CCCC2)nc2c(C)cccc12`: the inhibition was 70.1%.

As to `FC(F)(F)c1cc(N2CCCCC2)nc2ccccc12`, the inhibition is 39.7% (inactive).

With `Cc1cc(N2CCN(c3ccncc3)CC2)nc2ccccc12`, the inhibition is 29.5% (inactive).

On to `CCN(CC)c1cc(C)c2ccccc2n1`, for which the inhibition is 61.2%.

In the case of `Cc1ccnc(N2CCCCC2)n1`, the inhibition is 38.2% (inactive).

For the compound `Cc1cc(N2CCOCC2)nc2ccccc12`, the inhibition is 42.6%.

As for `Cc1cc(N2CCN(CC3CCCO3)CC2)nc2ccccc12` (centres undefined), the inhibition was -51.3% (inactive).

In the case of `COCCN(C)c1cc(C)c2ccccc2n1`, the inhibition is 24.5% (inactive).

Regarding `Cc1ccnc(N2CCCCC2)c1`, the inhibition is 50.8%.

As to `Cc1cc(N2CCCC(O)C2)nc2ccccc12` (centres undefined), the inhibition was 69.3%.

In the case of `Cc1cc(N2CCCC2)nc2ccccc12`, the inhibition is 84.9%.

As for `Cc1cc(N2CCC(N3CCOCC3)CC2)nc2ccccc12`, the inhibition is 11.7% (inactive).

As for `Cc1cc(N2CCN(c3ncccn3)CC2)nc2ccccc12`, the inhibition was 6.42% (inactive).

Consider `Cc1cc(N2CCN(c3ccccc3C#N)CC2)nc2ccccc12`, for which the inhibition was 42% (inactive).

Turning to `Cc1ccc2nc(N3CCCC3)cc(C)c2c1`, the inhibition was 93%.

Consider `Cc1cc(N2CCCCC2)nc2ccccc12`, for which the inhibition is 90%.

`Cc1cc(N2CCCCC2)nc2ccc(F)cc12`: the inhibition is 72.9%.

Take `COc1ccc(N2CCN(c3cc(C)c4ccccc4n3)CC2)cc1`: the inhibition is -82.8% (inactive).

Turning to `Cc1cc(N2CCC[C@@H]2C)nc2ccccc12`, the inhibition was 90%.

For `Cc1ccnc(N2CCCC2)c1`, the inhibition was 44.1%.

With `Cc1ccnc(N2CCCC2)n1`, the inhibition is 38% (inactive).

For the compound `Cc1cc(N2CCN(C)CC2)nc2ccccc12`, the inhibition was -157% (inactive).

Regarding `Cc1cc(N2CCOc3ccccc32)nc2ccccc12`, the inhibition is 63%.
